Compound activity (PubChem)
ABHD5 PLIN5 PPI: ABHD5-PLIN5 interaction inhibitors, primary screen, cell lysate, split luciferase complementation, luminescence. Perilipin-5 (Homo sapiens) + 1-acylglycerol-3-phosphate O-acyltransferase ABHD5 (Homo …. 360,000 compounds, 0.78% hits. Split G. princeps luciferase complementation, 4 h. inhibition, % at 4 µM;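 active means inhibition above the mean inhibition across every tested compound plus 3 SD, cut at about 22% in these data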
MC4R antagonist: MC4R antagonists of cAMP signaling, primary screen, cell-based, TR-FRET, antagonist arm of biased-ligand search | MC4R-expressing cells, MTII-stimulated cAMP, LANCE TR-FRET | inhibition, % at 6.5 µM | Melanocortin receptor 4 (Homo sapiens), P32245 | AID 540295, 2011 | 360,000 compounds, 0.48% hits;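 active means inhibition above its plate's cutoff, the mean of tested wells on that plate plus 3 SD, cut at about 29% in these data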
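Material: human MC4R-expressing U2OS cells. Probe or stimulus: Melanotan II challenge. Dosing: 6.5 µM single dose. Times: 30-min compound, 1-h challenge, 1-h detection, room temperature. Technique: TR-FRET with Eu-cAMP and labeled anti-cAMP, 671 nm. Replication: singlicate.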
PfG6PD inh: PfG6PD enzyme inhibitors, primary screen, biochemical, fluorescence intensity, uHTS; glucose-6-phosphate dehydrogenase-6-phosphogluconolactonase (Plasmodium falciparum 3D7); AID 504690, 2011; PfGluPho enzyme, NADPH resazurin-diaphorase fluorescence; inhibition, % at 20 µM; 350,000 compounds, 0.78% hits;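 active means inhibition reaching at least a set limit at 20 µM in the primary screen, cut at about 59% in these data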
Beta2AR agonist: beta2AR agonists driving receptor internalization, primary screen, cell-based, FAP fluorogen, flow cytometry; Beta-2 adrenergic receptor (Homo sapiens), P07550; 340,000 compounds, 0.43% hits; response, % (concentration not given with the values); AID 504454, 2011; Am2.2-beta2AR cells;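 active means response above a set limit, near 3 SD of response in nonfluorescent compounds, cut at about 42% in these data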
Target sequence (P07550 whole entry, looked up): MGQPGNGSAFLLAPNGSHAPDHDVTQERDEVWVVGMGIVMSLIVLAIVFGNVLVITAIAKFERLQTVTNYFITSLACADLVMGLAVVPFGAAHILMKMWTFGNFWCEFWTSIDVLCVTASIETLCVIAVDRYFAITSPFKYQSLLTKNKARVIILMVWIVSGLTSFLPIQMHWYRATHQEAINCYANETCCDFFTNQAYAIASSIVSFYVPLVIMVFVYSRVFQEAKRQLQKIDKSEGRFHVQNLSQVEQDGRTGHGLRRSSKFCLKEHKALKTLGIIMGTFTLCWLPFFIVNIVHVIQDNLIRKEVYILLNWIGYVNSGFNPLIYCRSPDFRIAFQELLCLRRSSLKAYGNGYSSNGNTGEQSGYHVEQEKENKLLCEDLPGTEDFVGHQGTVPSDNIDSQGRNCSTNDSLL
MC4R ag barr: MC4R agonists recruiting beta-arrestin, primary screen, cell-based, luminescence, agonist arm of biased-ligand search. AID 540308, 2011. 360,000 compounds, 0.98% hits. activation, % at 8.9 µM. Melanocortin receptor 4 (Homo sapiens), P32245. U2OS MC4R beta-arrestin complementation; percent of melanotan II response, DMSO zero;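 active means activation above a per-plate cutoff, the mean activation of sample wells on that plate plus 3 SD, cut at about 8% in these data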
Hits are given with their value; - = inactive; . = no result given; ! = repeats disagree. Sampled rows, rich in hits. Any-hit rate of the full collection: about 3%.

SMILES | ABHD5 PLIN5 PPI | MC4R antagonist | PfG6PD inh | Beta2AR agonist | MC4R ag barr
Cc1csc(C(=O)NN)c1N(C)C | - | - | - | - | -
O=C(O)Cn1c2c(c3ccccc31)CSc1ccc(Cl)cc1-2 | 23 | - | - | - | -
Cc1ccc(C)c(N2CCN(C(=O)CCCOc3cc(=O)n(C)c4ccccc34)CC2)c1 | - | - | - | - | 12
O=C(Cc1ccc(Cl)cc1Cl)Nc1cccc(S(=O)(=O)Nc2ccccc2F)c1 | - | - | 70 | - | -
Clc1nc2nc3n(c2nc1Cl)CCC3 | - | - | - | - | -
CC(C)CC(=O)/C=C/n1c(=S)oc2ccccc21 | - | - | - | 49 | -
COc1ccccc1N1C(=O)CC(N2CCN(c3ccc(Cl)cc3)CC2)C1=O (centres undefined) | - | - | - | - | -
Cc1cc(C)c(Cn2c(=O)n(CCCC(=O)NCc3ccco3)c(=O)c3ccccc32)c(C)c1 | - | - | - | - | -
O=C(COc1ccccc1)N(Cc1ccccc1)c1nc(-c2ccccc2)cs1 | - | - | - | - | 21
Cc1cc(-c2nsc(=O)o2)c(S(C)(=O)=O)s1 | - | - | 68 | - | -
Clc1cccc(Nc2nc(-c3ccncc3)nc3ccccc23)c1 | - | - | - | - | -
Cc1ccccc1/C=C/C(=O)c1ccc([N+](=O)[O-])o1 | . | . | 80 | . | .
O=C(N/N=C\CCc1ccccc1)c1ccco1 | - | - | - | - | -
NS(=O)(=O)c1ccc(N/N=C/c2cn(-c3ccccc3)nc2-c2ccccc2)c([N+](=O)[O-])c1 | - | - | - | 81 | -
CC(C)(C)OC(=O)N[C@@H](Cc1ccccc1)c1nnc(SCC(=O)O)o1 | - | - | - | - | -
Clc1cccc(CNc2nc(-c3cccnc3)nc3ccccc23)c1 | - | - | - | - | -
NC(=O)C1CCN(c2nc(-c3cccs3)cs2)CC1 | - | - | 73 | - | -
Cc1nc2ccccc2n1CCOc1ccccc1 | - | - | - | - | -
COCCn1c(=NC(=O)c2cc(Cl)sc2Cl)sc2cc(S(N)(=O)=O)ccc21 | - | - | - | - | 9.3
CCn1c(N)nc2c1c(=O)n(C)c(=O)n2C | - | - | - | - | -
O=C(c1cc(-c2ccco2)nn1-c1cccc(Cl)c1)N1CCCCC1 | 48 | 31 | - | - | -
O=Cc1cccc(OCc2cccc3ccccc23)c1 | - | - | - | 71 | -
Oc1ccc(Cl)cc1C1=Nc2ccccc2N=C(c2ccco2)C1 | - | - | - | - | 9.0
CCCCn1c(N)c(N(C)C(=O)c2ccc(Br)o2)c(=O)[nH]c1=O | - | - | - | - | -
Cc1nn(-c2ccc(F)cc2)c(Cl)c1/C=C1\C(=O)Nc2ccccc21 | - | - | - | - | -
SMILES | ABHD5 PLIN5 PPI | MC4R antagonist | PfG6PD inh | Beta2AR agonist | MC4R ag barr
CN(C)S(=O)(=O)c1ccc(C(=O)NCCN2C(=O)S/C(=C\c3cccnc3)C2=O)cc1 | - | - | - | - | -
CC(=O)Nc1ccc(C(=O)NCC2CCCCC2)cc1 | - | - | - | - | -
CC1(C(=O)NS(=O)(=O)C2CC2)CCN(C(=O)c2ccccc2F)C1 (centres undefined) | - | - | . | . | -
O=C(CCN1C(=O)/C(=C/c2ccccc2)SC1=S)NCCc1ccc(O)cc1 | - | - | - | - | 9.3
O=C(CCCN1C(=O)S/C(=C\c2ccccc2)C1=O)NNC(=O)c1ccccc1O | - | - | - | - | 8.4
CCOc1ccc(/C=C2\SC(N3CCc4ccccc4C3)=NC2=O)cc1 | - | - | - | 68 | -
CC(=O)c1c(C(C)=O)c(C)n(-c2cccc([N+](=O)[O-])c2)c1C | - | - | - | - | -
CN(C1CCCC1)C1CCN(C(=S)Nc2cc(F)cc(F)c2)CC1 | - | - | - | - | -
CCOCCCNC(=O)N1CCOCC1 | - | - | - | - | -
CCOC(=O)C1=C(O)/C(=C/c2ccc(OCC(=O)O)c(OCC)c2)SC1=Nc1ccc(OC)cc1 | - | - | - | - | -
Cc1ccc(C)c(S(=O)(=O)Nc2cc(SCC(=O)O)c(O)c3ccccc23)c1 | - | - | 104 | - | -
Cc1cc(OCCn2cc(/C(N)=N/O)c3ccccc32)ccc1Cl | - | - | - | - | 8.8
CCN(CC)c1ccc(/C=C2\SC(=O)N(C(C)C)C2=O)o1 | 86 | - | - | - | -
CCC(C)(C)c1ccc(OCCCC[n+]2cccc(C)c2)c(C(C)(C)CC)c1 | 23 | - | - | - | 19
Cc1ccc(NC(=O)C2(C)CCN2C2Cc3ccccc3C2)cc1 (centres undefined) | - | - | . | . | 8.4
O=C(CC(Nc1ccc(Cl)cc1)C(=O)O)c1ccccc1 (centres undefined) | 22 | - | - | - | -
